# Laboratory results from ChEMBL document CHEMBL2424619, “Small-molecule ligands of methyl-lysine binding proteins: optimization of selectivity for L3MBTL3” (J Med Chem, 2013).
# Experiments:
# PHD finger protein 23 = PHD finger protein 23 (Homo sapiens, UniProt Q9BUL5); test: Inhibition of PHF23 (unknown origin) after 30 mins by AlphaScreen assay
# Summary of the method: (§1)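 AlphaScreen competition with histone peptide. Compounds in 3-fold, 10-point dilutions, top 10 or 30 μM; buffer 20 mM Tris pH 8.0, 25 mM NaCl, 2 mM DTT, 0.05% Tween-20. Protein-peptide mix 30 min RT, then streptavidin donor plus nickel-chelate acceptor beads (GST acceptor beads for GST-tagged PHF23, JARID1A) 30 min RT dark. Protein-free His6-biotin peptide counterscreen.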
# [1] = molecular target: T1, E3 ubiquitin-protein ligase UHRF1 (Homo sapiens, UniProt Q96T88); test: Inhibition of UHRF1 (unknown origin) after 30 mins by AlphaScreen assay
# T1 sequence (Q96T88 whole entry): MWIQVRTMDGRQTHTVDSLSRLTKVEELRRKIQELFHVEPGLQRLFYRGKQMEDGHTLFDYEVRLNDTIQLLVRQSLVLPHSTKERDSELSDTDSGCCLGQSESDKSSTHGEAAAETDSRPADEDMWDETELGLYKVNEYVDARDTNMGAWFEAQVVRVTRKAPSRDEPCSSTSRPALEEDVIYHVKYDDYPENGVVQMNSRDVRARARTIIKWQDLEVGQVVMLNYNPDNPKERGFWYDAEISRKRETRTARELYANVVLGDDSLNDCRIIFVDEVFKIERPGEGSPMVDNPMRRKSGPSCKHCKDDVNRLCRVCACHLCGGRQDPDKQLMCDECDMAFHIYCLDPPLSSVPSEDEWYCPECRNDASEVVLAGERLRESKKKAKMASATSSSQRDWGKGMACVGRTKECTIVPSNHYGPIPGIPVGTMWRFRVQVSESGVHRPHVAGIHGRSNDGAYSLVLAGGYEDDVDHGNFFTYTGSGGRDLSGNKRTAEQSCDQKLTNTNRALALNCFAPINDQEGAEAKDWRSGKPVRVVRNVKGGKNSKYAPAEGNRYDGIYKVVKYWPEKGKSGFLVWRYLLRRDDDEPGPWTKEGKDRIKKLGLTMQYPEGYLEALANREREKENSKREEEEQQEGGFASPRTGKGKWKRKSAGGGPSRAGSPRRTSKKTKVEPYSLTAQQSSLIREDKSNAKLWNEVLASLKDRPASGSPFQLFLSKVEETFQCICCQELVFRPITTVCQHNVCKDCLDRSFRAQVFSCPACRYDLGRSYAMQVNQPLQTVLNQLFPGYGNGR
# Summary of the method: as §1, with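 “dark. […]” for “dark.”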
# [2] = molecular target: MBT domain-containing protein 1 (Homo sapiens, UniProt Q05BQ5); test: Inhibition of MBTD1 (unknown origin) after 30 mins by AlphaScreen assay; summary of the method: as §1
# [3] = molecular target: T2, Scm-like with four MBT domains protein 1 (Homo sapiens, UniProt Q9UHJ3); test: Inhibition of SFMBT1 (unknown origin) after 30 mins by AlphaScreen assay
# T2 sequence (Q9UHJ3 whole entry): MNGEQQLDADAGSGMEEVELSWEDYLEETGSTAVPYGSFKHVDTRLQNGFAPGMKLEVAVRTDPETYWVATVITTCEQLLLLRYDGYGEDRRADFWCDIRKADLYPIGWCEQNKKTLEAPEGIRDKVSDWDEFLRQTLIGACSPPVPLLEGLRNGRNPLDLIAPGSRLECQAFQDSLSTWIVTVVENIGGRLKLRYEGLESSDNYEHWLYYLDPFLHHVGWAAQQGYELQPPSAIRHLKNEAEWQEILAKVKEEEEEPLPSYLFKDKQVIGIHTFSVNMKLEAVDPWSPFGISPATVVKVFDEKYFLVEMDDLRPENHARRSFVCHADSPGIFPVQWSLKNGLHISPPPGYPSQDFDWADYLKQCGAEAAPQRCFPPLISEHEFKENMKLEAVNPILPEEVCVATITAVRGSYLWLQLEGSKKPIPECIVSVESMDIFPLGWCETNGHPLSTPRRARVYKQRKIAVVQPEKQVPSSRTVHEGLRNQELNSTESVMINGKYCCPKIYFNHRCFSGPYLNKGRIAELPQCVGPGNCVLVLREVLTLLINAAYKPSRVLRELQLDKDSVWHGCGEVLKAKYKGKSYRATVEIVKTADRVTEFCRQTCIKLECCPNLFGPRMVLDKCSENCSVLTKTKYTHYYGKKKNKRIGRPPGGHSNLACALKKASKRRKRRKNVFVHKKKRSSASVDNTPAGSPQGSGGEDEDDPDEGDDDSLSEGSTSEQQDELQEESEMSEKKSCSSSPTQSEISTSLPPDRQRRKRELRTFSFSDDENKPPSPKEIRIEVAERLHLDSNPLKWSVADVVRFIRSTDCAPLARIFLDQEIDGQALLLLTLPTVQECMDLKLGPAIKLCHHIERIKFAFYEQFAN
# Summary of the method: as §1, with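 “dark. […]” for “dark.”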
# MBT domain-containing protein 1, sequence (Q05BQ5 whole entry, the tested form may be a part): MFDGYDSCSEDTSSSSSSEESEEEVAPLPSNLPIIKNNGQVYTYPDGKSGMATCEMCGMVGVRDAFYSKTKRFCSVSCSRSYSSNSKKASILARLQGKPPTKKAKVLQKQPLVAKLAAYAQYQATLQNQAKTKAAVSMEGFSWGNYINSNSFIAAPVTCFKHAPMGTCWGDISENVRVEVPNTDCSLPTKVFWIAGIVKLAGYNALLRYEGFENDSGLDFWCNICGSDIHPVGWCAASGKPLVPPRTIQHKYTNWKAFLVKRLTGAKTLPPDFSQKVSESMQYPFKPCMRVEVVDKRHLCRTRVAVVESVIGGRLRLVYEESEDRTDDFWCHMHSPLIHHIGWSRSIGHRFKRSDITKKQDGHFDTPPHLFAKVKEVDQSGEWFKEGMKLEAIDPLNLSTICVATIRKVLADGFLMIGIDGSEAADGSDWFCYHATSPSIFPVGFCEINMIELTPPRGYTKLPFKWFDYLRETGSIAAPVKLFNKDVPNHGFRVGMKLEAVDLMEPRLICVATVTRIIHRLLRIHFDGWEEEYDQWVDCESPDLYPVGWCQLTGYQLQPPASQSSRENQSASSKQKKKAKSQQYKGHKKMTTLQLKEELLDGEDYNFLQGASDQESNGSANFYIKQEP
# PHD finger protein 23, sequence (Q9BUL5 whole entry): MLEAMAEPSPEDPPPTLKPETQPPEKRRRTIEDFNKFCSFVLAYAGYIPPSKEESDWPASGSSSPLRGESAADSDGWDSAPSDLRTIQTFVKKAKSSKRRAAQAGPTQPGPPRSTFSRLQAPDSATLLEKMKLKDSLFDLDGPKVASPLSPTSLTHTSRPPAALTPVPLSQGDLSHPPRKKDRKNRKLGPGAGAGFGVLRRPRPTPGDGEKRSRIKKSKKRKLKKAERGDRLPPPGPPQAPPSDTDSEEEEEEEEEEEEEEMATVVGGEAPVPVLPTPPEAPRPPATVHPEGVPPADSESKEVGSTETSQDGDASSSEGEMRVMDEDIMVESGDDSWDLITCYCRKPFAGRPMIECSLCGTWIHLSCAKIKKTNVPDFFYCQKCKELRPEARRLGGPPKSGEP
IC50 (PHD finger protein 23),IC50 [1],IC50 [2],IC50 [3],Compound
> 10 µM,> 10 µM,> 10 µM,> 10 µM,O=C(c1ccc(C(=O)N2CC3(CCNC3)C2)cc1)N1CCC(N2CCCC2)CC1
> 10 µM,> 10 µM,> 10 µM,> 10 µM,O=C(c1ccc(C(=O)N2CC(N3CCCC3)C2)cc1)N1CCC(N2CCCC2)CC1
> 10 µM,> 10 µM,> 10 µM,> 10 µM,O=C(c1ccc(C(=O)N2CCC(N3CCCC3)CC2)o1)N1CCC(N2CCCC2)CC1
> 10 µM,> 10 µM,4 µM,> 10 µM,O=C(c1ccc(C(=O)N2CCC(C3CCCN3)CC2)cc1)N1CCC(C2CCCN2)CC1 (stereo unspecified)
> 10 µM,> 10 µM,> 10 µM,> 10 µM,CCN1Cc2ccc(NC(=O)c3ccc(C(=O)N4CC5CCC(C4)C5N4CCCC4)cc3)cc2C1 (stereo unspecified)
> 10 µM,> 10 µM,10 µM,> 10 µM,O=C(c1ccc(C(=O)N2CCC(N3CCCC3)CC2)cc1)N1CCC(N2CCCCC2)CC1
> 10 µM,> 10 µM,> 10 µM,> 10 µM,CN1CCCC1C1CCN(C(=O)c2ccc(C(=O)N3CCC(C4CCCN4C)CC3)cc2)CC1 (stereo unspecified)
,> 10 µM,8.1 µM,> 10 µM,O=C(c1ccc(C(=O)N2CCC(N3CCCC3)CC2)cc1)N1CCC(C2CCCCC2)CC1
> 10 µM,> 10 µM,8.2 µM,> 10 µM,O=C(c1ccc(N2CCC(N3CCCC3)CC2)cc1)N1CCC(N2CCCC2)CC1
> 10 µM,> 10 µM,> 10 µM,> 10 µM,O=C(c1ccc(C(=O)N2CCC(N3CCCC3)CC2)cc1)N1CCC(C2CCNCC2)CC1
> 10 µM,> 10 µM,> 10 µM,> 10 µM,CN1CCN2CC(NC(=O)c3ccc(C(=O)N4CCC(N5CCCC5)CC4)cc3)CC2C1 (stereo unspecified)
> 10 µM,> 10 µM,> 10 µM,> 10 µM,O=C(c1ccc(C(=O)N2CC3CCC(C2)C3N2CCCC2)cc1)N1CC2CCC(C1)C2N1CCCC1 (stereo unspecified)
> 10 µM,> 10 µM,9.7 µM,> 10 µM,O=C(c1ccc(C(=O)N2CCC(N3CCCC3)CC2)cc1)N1CCC(N2CCCCCC2)CC1
> 10 µM,> 10 µM,> 10 µM,> 10 µM,O=C(c1ccc(C(=O)N2CCC(N3CCOCC3)CC2)cc1)N1CCC(N2CCCC2)CC1
> 10 µM,> 10 µM,> 10 µM,> 10 µM,Nc1cc(C(=O)N2CCC(N3CCCC3)CC2)ccc1C(=O)N1CCC(N2CCCC2)CC1
> 10 µM,> 10 µM,> 10 µM,> 10 µM,Cc1cc(C(=O)N2CCC(N3CCCC3)CC2)c(C)cc1C(=O)N1CCC(N2CCCC2)CC1
> 10 µM,> 10 µM,3.5 µM,> 10 µM,CCN1Cc2ccc(NC(=O)c3ccc(C(=O)N4CCC(C5CCCN5)CC4)cc3Nc3ccccc3)cc2C1 (stereo unspecified)
> 10 µM,> 10 µM,> 10 µM,> 10 µM,CC(C1CCN(C(=O)c2ccc(C(=O)N3CCC(N4CCCC4)CC3)cc2)CC1)N1CCN(C)CC1 (stereo unspecified)

IC50 (PHD finger protein 23),IC50 [1],IC50 [2],IC50 [3],Compound
> 10 µM,> 10 µM,> 10 µM,> 10 µM,O=C(c1ccc(C(=O)N2CCC(N3CCCC3)CC2)c(NCc2ccccc2)c1)N1CCC(N2CCCC2)CC1
> 10 µM,> 10 µM,> 10 µM,> 10 µM,O=C(c1cncc(Br)c1)N1CCC(N2CCCC2)CC1
> 10 µM,> 10 µM,> 10 µM,> 10 µM,O=C(c1ccc(C(=O)N2CCC(N3CCCC3)CC2)nc1)N1CCC(N2CCCC2)CC1
> 10 µM,> 10 µM,> 10 µM,> 10 µM,CN1CCC(N2CCN(C(=O)c3ccc(C(=O)N4CCC(N5CCCC5)CC4)cc3)CC2)CC1
> 10 µM,> 10 µM,> 10 µM,> 10 µM,O=C(c1ccc(C(=O)N2CCC(N3CCCC3)CC2)c([N+](=O)[O-])c1)N1CCC(N2CCCC2)CC1
> 10 µM,> 10 µM,> 10 µM,> 10 µM,O=C(c1c(F)c(F)c(C(=O)N2CCC(N3CCCC3)CC2)c(F)c1F)N1CCC(N2CCCC2)CC1
> 10 µM,> 10 µM,6.8 µM,> 10 µM,O=C(c1ccc(C(=O)N2CCC(N3CCCC3)CC2)c(Cc2ccccc2)c1)N1CCC(N2CCCC2)CC1
> 10 µM,> 10 µM,> 10 µM,> 10 µM,O=C(c1cccc(C(=O)N2CCC(N3CCCC3)CC2)c1)N1CCC(N2CCCC2)CC1
> 10 µM,> 10 µM,8.1 µM,> 10 µM,O=C(c1ccc(CN2CCC(N3CCCC3)CC2)cc1)N1CCC(N2CCCC2)CC1
> 10 µM,> 10 µM,> 10 µM,> 10 µM,C[N+]1(C2CCN(C(=O)c3ccc(C(=O)N4CCC(N5CCCC5)CC4)cc3)CC2)CCCC1
> 10 µM,> 10 µM,> 10 µM,> 10 µM,O=C(c1ccc(C(=O)N2CCC3(CCNC3)CC2)cc1)N1CCC(N2CCCC2)CC1
> 10 µM,> 10 µM,> 10 µM,> 10 µM,CCN1Cc2ccc(NC(=O)c3ccc(C(=O)N4CCC(N5CCCC5)CC4)cc3)cc2C1
> 10 µM,> 10 µM,> 10 µM,> 10 µM,O=C(c1ccc(C(=O)N2CCC3(CCNC3)C2)cc1)N1CCC(N2CCCC2)CC1 (stereo unspecified)
> 10 µM,> 10 µM,> 10 µM,> 10 µM,O=C(c1ccc(C(=O)N2CCC(N3CCCC3)CC2)c(C(=O)N2CCC(N3CCCC3)CC2)c1)N1CCC(N2CCCC2)CC1
> 10 µM,> 10 µM,7.8 µM,> 10 µM,O=C(c1ccc(C(=O)N2CCC(N3CCCC3)CC2)c(Br)c1)N1CCC(N2CCCC2)CC1
> 10 µM,> 10 µM,> 10 µM,> 10 µM,O=C(c1ccc(C(=O)N2CC3CNCC3C2)cc1)N1CCC(N2CCCC2)CC1 (stereo unspecified)
> 10 µM,> 10 µM,5.1 µM,> 10 µM,CCN1Cc2ccc(NC(=O)c3ccc(C(=O)N4CCC(C5CCCN5)CC4)c(Nc4ccccc4)c3)cc2C1 (stereo unspecified)
> 10 µM,> 10 µM,,> 10 µM,O=C(c1ccc(C(=O)N2CCC(N3CCCC3)CC2)cc1)N1CCC(C2CCCN2)CC1 (stereo unspecified)

Compound,IC50 (PHD finger protein 23),IC50 [1],IC50 [2],IC50 [3]
O=C(c1ccc(C(=O)N2CCC(N3CCCC3)CC2)c(Nc2ccccc2)c1)N1CCC(N2CCCC2)CC1,> 10 µM,> 10 µM,9 µM,> 10 µM
